# Most compounds without a hit are left out; they make up all but 3.6% or so of the library.
# HIF act – HIF pathway transcriptional activation; AID 1910; activation, % at 7.5 µM (by protocol); U2OS HRE-luciferase reporter, luminescence; normalized: DMSO 0%, desferrioxamine 100%; 300,000 compounds, 0.32% hits;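 active = mean activation of at least 10% of the iron chelator positive control signal, with at least half of replicates also reaching 10%; inconclusive = mean and replicate majority disagree about reaching 10%; inactive = mean and most replicates under 10%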
# SKKanGAS inh – blocks kanamycin growth of S. pyogenes SKKanGAS strain; BacTiter-Glo, 6 h; inhibition, % at 7.5 µM; 300,000 compounds, 1.3% hits; AID 1662;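 active = mean replicate score, as percent of positive control median, at least 50; inconclusive = mean below 50 but one replicate at or above 50; inactive = mean and every replicate below 50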;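 note: strain carries kanamycin resistance gene driven by streptokinase promoter and grows in 40 µg/ml kanamycin; loss of luminescence reflects streptokinase promoter inhibition or plain growth inhibition; 0% = median of DMSO wells and 100% = positive control at its reference dose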
# Beta cell apopt – beta cell apoptosis inhibition | INS-1E cytokine-induced death, ATP luminescence, 48 h; percent of positive-control rescue, neutral wells zero | protection from apoptosis, % (test concentration not listed) | 300,000 compounds, 0.8% hits;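 active = Every replicate reaches about 75%, or at least half do and their mean reaches it too, limit read from the data; inconclusive = At least half of replicates reach the limit but their mean does not; inactive = Under half of replicates reach the limit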;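 note: 0% = cytokine-treated negative control wells and 100% = positive control rescue; higher means more ATP so stronger rescue from cytokine killing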
# CSC inhib – cancer stem cell inhibition; cancer stem cell-like cells viability, luminescence; inhibition, % at 7.5 µM; 300,000 compounds, 1.1% hits; AID 2717; in the data active = inhibition above about 75%; inconclusive = no clear call, values can overlap the other calls; tested in HMLE shEcad cells
# PfHsp90 set2 – inhibits growth of yeast expressing Plasmodium falciparum Hsp90 | AID 504621 | S. cerevisiae expressing PfHsp90, BacTiter-Glo ATP, 48 h; yeast lacking PDR1 and PDR3 efflux regulators | inhibition, % at 9.4 µM | 310,000 compounds, 0.32% hits;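 active = every replicate shows inhibition above about 80%, whatever the replicate mean, limit read from the data; inconclusive = mean inhibition reaches the set limit but some replicate falls short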;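 note: 0% = DMSO neutral controls and 100% = 20 µM radicicol positive controls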
# T cruzi inh – T. cruzi replication inhibition; AID 1885; inhibition, % (no concentration beside the values); T. cruzi beta-gal in NIH3T3, luminescence, 90 h; 300,000 compounds, 1.4% hits;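 active = mean inhibition across valid replicates above about 55%, limit read from the data; inconclusive = mean below that limit but half or more replicates reach it; inactive = mean below it, under half of replicates reach it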;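 note: signal also drops with host cell toxicity which is not excluded here; 0% = plate median of DMSO wells and 100% = zero luminescence signal; higher percent means less beta-gal luminescence so fewer parasites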
#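 Test system: β-gal T. cruzi (Tulahuen C4) inside NIH/3T3 cells / Quantity: 5,000 cells/well / Measured by: luminescence from GalScreen with 0.05% NP40, read after 60 min / Medium: DMEM plus 2% FBS / Measure: parasite load inhibition, % / Reagent: Tulahuen C4 trypomastigotes, 5000/well / Schedule: co-culture of at least 90 h after 3 h attachment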
# * marks the source's active call; other numbers are inactive results; ? = inconclusive; / = not tested or not shown; ! = not active in a repeat.
SMILES,HIF act,SKKanGAS inh,Beta cell apopt,CSC inhib,PfHsp90 set2,T cruzi inh
Nc1nn(-c2ccccc2)c(N)c1N=Nc1ccccc1F,1,0,3,63,-4,-14
Cc1ccc(-c2nnn(CC(=O)N3c4ccccc4CCc4ccccc43)n2)cc1,-1,-4,-6,14,-47,58*
CCCN(CC#CC(O)(c1ccccc1)c1cccnc1)CCC (centres undefined),-1,-21,0,0,-10,65*
O=C(Sc1cccc2cccnc12)c1ccccc1Br,8,67*,52,24,16,-1
Oc1ccc2ccccc2c1N=Nc1ccccn1,33*,12,95*,105*,125*,55*
O=C(c1ccc(F)cc1)N(Cc1cccs1)C1CCS(=O)(=O)C1 (centres undefined),167*,15,-6,-9,2,-6
CN(C)CCNc1nc2sc3c(c2c(=O)n1CCc1ccccc1)CCCCC3,0,21,7,106*,-5,58*
COc1ccc2c(c1)C(CC(=O)NN)CCC2 (centres undefined),/,/,/,/,8,/
C/C(=N/NC(=S)Nc1cccc(C)c1)c1cccc([N+](=O)[O-])c1,0,-6,15,7,-13,56*
Cn1nccc1C(=O)N/N=C/c1c(O)ccc2ccccc12,101*,35,100*,63,-12,-3
O=C(CCCCn1c(=O)c2ccccc2n(Cc2ccccc2)c1=O)NC1CCN(Cc2ccccc2)CC1,0,-6,8,-8,17,59*
S=C(Nc1ccccc1Cl)N1CCCC(c2ccccc2)=N1,-1,1,-3,84*,11,36
CCN1CCN(c2ccc(S(=O)(=O)N3CCOCC3)cc2NC(=O)C(C)Oc2ccc(F)cc2)CC1 (centres undefined),/,/,-3,8,12,/
CCCC(Oc1ccc(Br)cc1)c1nc2c3cc(OC)c(OC)cc3nc(=S)n2[nH]1 (centres undefined),-1,100*,35,/,-35,49
O=c1[nH]cnc2c1c(-c1ccccc1)cn2-c1ccccc1,1,5,-15,-5,-13,9
CCCCNC(=O)NNC(=O)COc1cc(C)cc(C)c1,0,-5,1,-1,-2,-5
CCCCCCCCN1N=N[C@H]2[C@H]1[C@@H]1C[C@H]2N(C(=O)OC(C)(C)C)O1,/,/,/,/,-9,/
COc1cccc(C(c2cccc(OC)c2)c2ccccc2C(=O)O)c1,/,/,/,/,-12,/
O=S(=O)(Nc1cccnc1)c1cccc(C(F)(F)F)c1,0,-5,-2,-4,/,-9
Cc1nc2ccccn2c1-c1ccnn1S(=O)(=O)c1ccc(F)cc1,-1,-5,17,30,4,8
COc1ccc(N2CCN(C(=O)Cn3cncn3)CC2)cc1,0,-2,-2,0,5,-13
CCOC(=O)Nc1ccc2c(c1)N(C(=O)CCN(CC)CC)c1ccccc1S2=O (centres undefined),-2,0,/,36,-18,-13
C#CCOCCOCCOCCNc1nc(N2CCN(C(=O)CCCCCCCCCCNC(=O)[C@H]([C@@H](C)CC)n3cc(CCCCN=C(N)N)nn3)CC2)nc(N2CCN(C(=O)CCCCCCCCCCNC(=O)[C@H](CCCN=C(N)N)n3cc(C[C@@H](C)CC)nn3)CC2)n1,/,/,98*,88*,/,/
COc1ccc(C(=O)NNC(=S)NC(=O)c2ccc(Br)o2)cc1OC,0,66*,7,10,11,20
COc1c(O)ccc(/C=C(\C#N)c2nc3ccccc3[nH]2)c1[N+](=O)[O-],1,55*,1,5,-11,-14
SMILES,HIF act,SKKanGAS inh,Beta cell apopt,CSC inhib,PfHsp90 set2,T cruzi inh
C=CCn1cn[nH]c1=S,-1,3,1,0,4,-7
O=C1CC(SC(=Nc2ccccc2)Nc2ccccc2)C(=O)N1c1ccc(Cl)c(Cl)c1 (centres undefined),0,72*,4,36,-3,55*
Cc1ccc(N(C(=O)c2csnn2)C(C(=O)NCc2ccccc2)c2cccnc2)cc1 (centres undefined),0,-11,0,/,14,2
O=C(COc1cccc2cccnc12)N/N=C/c1ccccc1O,3,99*,2,17,-14,5
CC(C)Oc1cccc(C(=O)C2CCCN(Cc3ccc4nonc4c3)C2)c1 (centres undefined),0,0,1,37,/,51
Cc1ccc2[nH]c(=O)c(CN(Cc3ccccc3)Cc3nnnn3C3CCCC3)cc2c1,2,-2,4,-3,15,48
CCOc1ccccc1NC(=O)COC(=O)C1CCC(=O)N1 (centres undefined),/,/,-8,-17,1,/
COc1ccc(N2CCN(C(=O)CN(C)S(=O)(=O)c3cc(C)ccc3OC)CC2)cc1,465*,-2,/,-7,-2,-3
NS(=O)(=O)c1ccc(Nc2nc(-c3ccc4ccccc4c3)cs2)cc1,0,-4,1,24,14,17
Cn1c(SCC(=O)Nc2ccccc2)nnc1-c1ccc(NC(=O)CCc2ccccc2)cc1,26*,7,0,-14,-4,-5
O=[N+]([O-])c1ccc(/C=C/c2ccc3cccc(O)c3n2)cc1,-9,-1,20,39,-18,-5
CC1=C(C(N)=O)C(c2cccnc2)n2nc(-c3cccc(C)c3)nc2N1 (centres undefined),-1,-15,-2,0,/,66*
O=C(NN=Cc1ccc(N2CCOCC2)s1)c1ccc([N+](=O)[O-])cc1,/,/,1,-10,-54,/
CC1SC(=NC(=O)c2ccncc2)NC1=O (centres undefined),932*,2,4,-10,-16,-11
COc1ccccc1-n1c(-c2ccccc2)c[n+]2c1CCc1ccccc1-2,0,-5,101*,22,13,76*!
Cn1c(=O)c(C(=O)NNC(=O)c2ccccc2Cl)c(O)c2ccccc21,0,51*,-1,17,-25,-9
S=C(Nc1ccc(Oc2ccccc2)cc1)NC1CCCCC1,0,54*,-1,-6,-7,-31
CCC(C)n1c(SCC(=O)N(CC)c2c(N)n(Cc3ccccc3)c(=O)[nH]c2=O)nc2ccccc2c1=O (centres undefined),/,/,/,/,-6,/
CCN1C(=O)[C@H]2[C@@H](c3ccc(-c4cccc(Cl)c4)cc3)N[C@@](Cc3ccccc3)(C(=O)OC)[C@H]2C1=O,-1,14,-1,12,-1,55*
O=C(N/N=C/c1ccccn1)c1ccc(NC(=O)c2ccccc2Cl)cc1,0,0,/,7,0,3
Cc1ccc(/C=C/C(=O)Nc2ccc(Oc3ccccc3)cc2)o1,3,16,-1,88*,-11,-19
COc1ccc(NC(=O)CN(C)C(=O)Cc2ccc(S(=O)(=O)N3CCOCC3)s2)cc1,0,5,-3,-8,0,-4

# Compound activity (PubChem BioAssay)
